From ChEMBL document CHEMBL1132939, “Design and synthesis of trans-N-[4-[2-(6-cyano-1,2,3, 4-tetrahydroisoquinolin-2-yl)ethyl]cyclohexyl]-4-quinolinecarboxamide (SB-277011): A potent and selective dopamine D(3) receptor antagonist with high oral bioavailability and CNS penetration in the rat” (J Med Chem, 2000)

Experiments:
D(2) dopamine receptor = D(2) dopamine receptor (Homo sapiens, UniProt P14416); test: Binding affinity for human Dopamine receptor D2 expressed in CHO cells; format: cell-based
Chain of D(2) dopamine receptor (P14416 whole entry): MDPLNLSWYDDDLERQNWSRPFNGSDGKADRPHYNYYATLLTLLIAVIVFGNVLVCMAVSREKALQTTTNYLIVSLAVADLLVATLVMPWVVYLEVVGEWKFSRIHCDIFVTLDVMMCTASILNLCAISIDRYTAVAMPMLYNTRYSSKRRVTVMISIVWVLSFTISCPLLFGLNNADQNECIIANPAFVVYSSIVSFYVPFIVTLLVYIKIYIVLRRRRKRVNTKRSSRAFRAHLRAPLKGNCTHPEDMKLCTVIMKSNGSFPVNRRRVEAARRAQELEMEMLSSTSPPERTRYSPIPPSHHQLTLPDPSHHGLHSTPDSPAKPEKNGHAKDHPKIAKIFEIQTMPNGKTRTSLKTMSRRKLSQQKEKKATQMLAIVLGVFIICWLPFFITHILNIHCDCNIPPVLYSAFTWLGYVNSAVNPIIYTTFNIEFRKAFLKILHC

D(3) dopamine receptor = D(3) dopamine receptor (Homo sapiens, UniProt P35462); test: Binding affinity for human Dopamine receptor D3 expressed in CHO cells; format: cell-based
Chain of D(3) dopamine receptor (P35462 whole entry): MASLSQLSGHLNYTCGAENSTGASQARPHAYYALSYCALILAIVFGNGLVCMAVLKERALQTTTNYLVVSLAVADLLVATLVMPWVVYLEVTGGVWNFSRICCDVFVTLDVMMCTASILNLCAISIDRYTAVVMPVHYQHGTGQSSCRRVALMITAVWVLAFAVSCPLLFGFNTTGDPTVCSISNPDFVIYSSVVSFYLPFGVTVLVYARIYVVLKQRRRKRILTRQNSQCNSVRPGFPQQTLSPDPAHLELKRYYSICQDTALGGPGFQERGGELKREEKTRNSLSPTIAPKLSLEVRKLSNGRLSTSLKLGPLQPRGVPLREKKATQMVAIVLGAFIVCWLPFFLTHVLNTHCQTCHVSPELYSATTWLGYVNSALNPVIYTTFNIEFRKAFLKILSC

[1] = biological target: 5-hydroxytryptamine receptor 1B (Homo sapiens, UniProt P28222); test: Binding activity against human 5-hydroxytryptamine 1B receptor
Chain of 5-hydroxytryptamine receptor 1B (P28222 whole entry): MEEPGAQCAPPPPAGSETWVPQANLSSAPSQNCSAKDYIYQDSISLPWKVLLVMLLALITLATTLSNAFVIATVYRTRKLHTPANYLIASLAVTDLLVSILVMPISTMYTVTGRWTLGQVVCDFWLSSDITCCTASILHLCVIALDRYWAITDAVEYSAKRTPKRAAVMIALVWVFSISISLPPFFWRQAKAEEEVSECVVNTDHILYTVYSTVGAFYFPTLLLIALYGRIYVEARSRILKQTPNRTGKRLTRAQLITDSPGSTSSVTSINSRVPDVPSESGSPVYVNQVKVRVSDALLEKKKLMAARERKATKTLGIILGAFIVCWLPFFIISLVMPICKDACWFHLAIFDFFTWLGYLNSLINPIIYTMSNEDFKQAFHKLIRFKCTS
In short: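 Radioligand competition binding to human receptor, run by a procedure described in an earlier paper. Binding curves were fitted with an iterative four-parameter logistic model to give IC50, which was then converted to pKi.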

[2] = Compound was evaluated for Blood clearance in rat; conditions: whole blood
[3] = Compound was evaluated for its Half life in rat; conditions: in vivo
Cytochrome P450 2D6 = Cytochrome P450 2D6 (Homo sapiens, UniProt P10635); test: Inhibition of cytochrome P450 2D6; format: ADME
Chain of Cytochrome P450 2D6 (P10635 whole entry): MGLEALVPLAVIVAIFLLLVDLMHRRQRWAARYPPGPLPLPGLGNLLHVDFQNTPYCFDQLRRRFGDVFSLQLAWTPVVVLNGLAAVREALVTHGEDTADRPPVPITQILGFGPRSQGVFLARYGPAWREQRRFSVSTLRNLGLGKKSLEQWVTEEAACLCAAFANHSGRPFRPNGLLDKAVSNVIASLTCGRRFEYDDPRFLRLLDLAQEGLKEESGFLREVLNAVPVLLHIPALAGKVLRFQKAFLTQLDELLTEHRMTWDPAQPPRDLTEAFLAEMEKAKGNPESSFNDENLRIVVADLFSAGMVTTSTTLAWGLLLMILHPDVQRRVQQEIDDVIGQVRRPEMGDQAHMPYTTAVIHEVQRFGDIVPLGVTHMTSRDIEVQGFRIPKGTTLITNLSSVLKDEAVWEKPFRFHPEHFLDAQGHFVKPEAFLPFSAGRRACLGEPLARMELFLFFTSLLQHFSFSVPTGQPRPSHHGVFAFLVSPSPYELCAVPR

[4] = biological target: 5-hydroxytryptamine receptor 1D (Homo sapiens, UniProt P28221); test: Binding activity against human 5-hydroxytryptamine 1D receptor
Chain of 5-hydroxytryptamine receptor 1D (P28221 whole entry): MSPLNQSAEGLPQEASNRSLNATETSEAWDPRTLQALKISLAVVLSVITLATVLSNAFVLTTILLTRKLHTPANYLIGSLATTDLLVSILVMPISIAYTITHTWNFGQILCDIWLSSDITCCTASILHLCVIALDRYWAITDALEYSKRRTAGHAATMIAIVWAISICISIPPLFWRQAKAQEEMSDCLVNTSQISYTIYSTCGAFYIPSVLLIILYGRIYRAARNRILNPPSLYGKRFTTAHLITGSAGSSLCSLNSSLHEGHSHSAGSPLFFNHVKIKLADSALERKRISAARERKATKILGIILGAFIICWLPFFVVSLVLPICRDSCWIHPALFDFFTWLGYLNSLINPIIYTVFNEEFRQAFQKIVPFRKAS

[5] = Oral bioavailability in rat; conditions: in vivo

| Structure (SMILES) | Ki (D(2) dopamine receptor) | Ki (D(3) dopamine receptor) | Ki [1] | clearance [2] | half-life [3] | IC50 (Cytochrome P450 2D6) | Ki [4] | bioavailability [5] | Inhibition (Cytochrome P450 2D6) |
| --- | --- | --- | --- | --- | --- | --- | --- | --- | --- |
| Cl.N#Cc1ccc2c(c1)CN(CC[C@H]1CC[C@H](NC(=O)c3cc4ccccc4[nH]3)CC1)CC2 | – | – | 631 nM | 6 mL/min/kg | 6.3 h | 800 nM | 100 nM | 43% | – |
| N#Cc1ccc2c(c1)CCN(CC[C@H]1CC[C@H](NC(=O)c3ccc4ccccc4c3)CC1)C2 | 1580 nM | 10 nM | > 10000 nM | – | – | – | 100 nM | – | – |
| Cl.N#Cc1ccc2c(c1)CCN(CC[C@H]1CC[C@H](NC(=O)c3cc4ccccc4[nH]3)CC1)C2 | 794 nM | 15.8 nM | – | – | – | – | – | – | 17% |
| N#Cc1ccc2c(c1)CCN(CC[C@H]1CC[C@H](NC(=O)c3cccc4ccccc34)CC1)C2 | 398 nM | 7.94 nM | – | – | – | – | – | – | – |
| CS(=O)(=O)c1cccc(/C=C/C(=O)N[C@H]2CC[C@H](CCN3CCc4cc(C#N)ccc4C3)CC2)c1.Cl | 316 nM | 5.01 nM | 6310 nM | – | – | – | 3980 nM | 45% | – |
| N#Cc1ccc2c(c1)CCN(CC[C@H]1CC[C@H](NC(=O)/C=C/c3ccc(F)cc3)CC1)C2 | 200 nM | 3.16 nM | > 10000 nM | – | – | – | 631 nM | – | – |

Continued, values first:

| Ki (D(2) dopamine receptor) | Ki (D(3) dopamine receptor) | Ki [1] | clearance [2] | half-life [3] | IC50 (Cytochrome P450 2D6) | Ki [4] | bioavailability [5] | Inhibition (Cytochrome P450 2D6) | Structure (SMILES) |
| --- | --- | --- | --- | --- | --- | --- | --- | --- | --- |
| 126 nM | 3.16 nM | – | – | – | – | – | – | – | N#Cc1ccc2c(c1)CN(CC[C@H]1CC[C@H](NC(=O)/C=C/c3c[nH]c4ccccc34)CC1)CC2 |
| 158 nM | 1.26 nM | 158 nM | – | – | – | 100 nM | – | – | N#Cc1ccc2c(c1)CN(CC[C@H]1CC[C@H](NC(=O)/C=C/c3ccccc3)CC1)CC2 |
| 200 nM | 3.16 nM | 1000 nM | – | – | – | 316 nM | – | – | N#Cc1ccc2c(c1)CCN(CC[C@H]1CC[C@H](NC(=O)/C=C/c3ccccc3)CC1)C2 |
| – | – | 100 nM | – | – | – | 63.1 nM | – | – | O=C(/C=C/c1c[nH]c2ccccc12)NCCCCN1CCc2ccc(OS(=O)(=O)C(F)(F)F)cc2C1 |
| 794 nM | 12.6 nM | 158 nM | – | – | – | 251 nM | – | – | N#Cc1ccc2c(c1)CN(CCCCNC(=O)/C=C/c1c[nH]c3ccccc13)CC2 |
